In data set [1] the test system is A. baumannii AB5075. Description: Broth microdilution standalone MIC. The data set is classed as cell-based. The settings on record: Acinetobacter baumannii, AB5075, read-out: standalone MIC against AB5075. For orientation: Dilution methods test growth across graded concentrations, often in twofold steps.
The test system of a further data set is A. baumannii AB19606. Kind of data set: Broth microdilution standalone MIC. Format: cell-based. The settings on record: Acinetobacter baumannii, AB19606, read-out: standalone MIC against AB19606.
A further data set deals with HepG2 cells. Kind of data set: XTT cell viability assay with HepG2 cells. Format: cell-based, human. The settings on record: for TI: HepG2 IC50 / adjuvant concentration that reduces CLR MIC to breakpoint; for IC50: Homo sapiens. The method in brief: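 Cytotoxicity is tested on HepG2 human hepatoma cells, using lead cyclized-linker 2-AI-benzimidazole conjugates and their parent amide analogues. IC50 is taken from dose-response curves. […] TI is not calculated for compounds without adjuvant activity.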
In general terms: Formazan colour is commonly taken as a measure of viable cells.

The next data set has as its system AB2828. Kind of data set: CLR potentiation, clinical isolate. The settings on record: adjuvant at 10 μM. Format: cell-based, Acinetobacter baumannii.
For a further data set, the system named is AB3927. Description: CLR potentiation, clinical isolate. Format: cell-based, Acinetobacter baumannii. The settings on record: adjuvant at 10 μM.
A further data set concerns AB4025. Description: CLR potentiation, clinical isolate. The data set is classed as cell-based, Acinetobacter baumannii. The settings on record: adjuvant at 10 μM.
A further data set deals with AB4027. Kind of data set: CLR potentiation, clinical isolate. The data set is classed as cell-based, Acinetobacter baumannii. The settings on record: adjuvant at 10 μM.
The next data set deals with AB4448. Kind of data set: CLR potentiation, clinical isolate. The data set is classed as cell-based, Acinetobacter baumannii. The settings on record: adjuvant at 10 μM.
The next data set concerns AB4878. Kind of data set: CLR potentiation, clinical isolate. Format: cell-based, Acinetobacter baumannii. The settings on record: adjuvant at 10 μM.
In another data set the test system is AB5001. Kind of data set: CLR potentiation, clinical isolate. The data set is classed as cell-based, Acinetobacter baumannii. The settings on record: adjuvant at 10 μM.
For another data set, the system named is AB5256. Description: CLR potentiation, clinical isolate. Format: cell-based, Acinetobacter baumannii. The settings on record: adjuvant at 10 μM.
Another data set relates to AB5674. Description: CLR potentiation, clinical isolate. The settings on record: adjuvant at 10 μM. Format: cell-based, Acinetobacter baumannii.
A further data set relates to AB5711. Description: CLR potentiation, clinical isolate. The data set is classed as cell-based, Acinetobacter baumannii. The settings on record: adjuvant at 10 μM.
Another data set concerns AB8967. Kind of data set: CLR potentiation, clinical isolate. Format: cell-based, Acinetobacter baumannii. The settings on record: adjuvant at 10 μM.
The test system of a further data set is AB3560. Kind of data set: CLR potentiation, clinical isolate. The settings on record: adjuvant at 10 μM. Format: cell-based, Acinetobacter baumannii.
Another data set relates to AB3785. Description: CLR potentiation, clinical isolate. Format: cell-based, Acinetobacter baumannii. The settings on record: adjuvant at 10 μM.
The next data set concerns AB3806. Kind of data set: CLR potentiation, clinical isolate. Format: cell-based, Acinetobacter baumannii. The settings on record: adjuvant at 10 μM.
The next data set has as its system AB4026. Description: CLR potentiation, clinical isolate. The data set is classed as cell-based, Acinetobacter baumannii. The settings on record: adjuvant at 10 μM.
In another data set the test system is AB4052. Kind of data set: CLR potentiation, clinical isolate. The settings on record: adjuvant at 10 μM. The data set is classed as cell-based, Acinetobacter baumannii.
The next data set deals with AB4269. Description: CLR potentiation, clinical isolate. Format: cell-based, Acinetobacter baumannii. The settings on record: adjuvant at 10 μM.
A further data set concerns AB4490. Kind of data set: CLR potentiation, clinical isolate. Format: cell-based, Acinetobacter baumannii. The settings on record: adjuvant at 10 μM.
The next data set relates to AB4498. Kind of data set: CLR potentiation, clinical isolate. The data set is classed as cell-based, Acinetobacter baumannii. The settings on record: adjuvant at 10 μM.
In a further data set the test system is AB4556. Description: CLR potentiation, clinical isolate. The data set is classed as cell-based, Acinetobacter baumannii. The settings on record: adjuvant at 10 μM.
Another data set deals with AB4795. Kind of data set: CLR potentiation, clinical isolate. Format: cell-based, Acinetobacter baumannii. The settings on record: adjuvant at 10 μM.
In a further data set the test system is AB4857. Description: CLR potentiation, clinical isolate. The data set is classed as cell-based, Acinetobacter baumannii. The settings on record: adjuvant at 10 μM.
A further data set relates to AB4957. Description: CLR potentiation, clinical isolate. The settings on record: adjuvant at 10 μM. Format: cell-based, Acinetobacter baumannii.
In another data set the test system is AB4991. Kind of data set: CLR potentiation, clinical isolate. Format: cell-based, Acinetobacter baumannii. The settings on record: adjuvant at 10 μM.
A further data set has as its system AB5197. Kind of data set: CLR potentiation, clinical isolate. Format: cell-based, Acinetobacter baumannii. The settings on record: adjuvant at 10 μM.
Data set [2] concerns A. baumannii AB5075. Kind of data set: Checkerboard assay colistin and compound. The settings on record: COL alone. Format: cell-based, Acinetobacter baumannii.
Where [3] appears, read: HepG2, 24 h, read-out: HepG2 IC50.

Where two headings read alike, the source gives them in different places.

In the case of `Nc1nc(-c2ccc3nc(-c4cc(Cl)ccc4Cl)[nH]c3c2)c[nH]1` [Compound 12], the MIC in the data set on A. baumannii AB5075 [1] and in the data set on A. baumannii AB19606 was no less than 200 µM throughout.

For the compound `Cc1cc(C)cc(-c2nc3ccc(-c4c[nH]c(N)n4)cc3[nH]2)c1` [Compound 16], the MIC in the data set with A. baumannii AB5075 [1] and in the data set on A. baumannii AB19606 was no less than 200 µM each time.

As to `Nc1nc(-c2ccc3nc(-c4cccc(Cl)c4)[nH]c3c2)c[nH]1` [Compound 8], the minimal inhibitory concentration (MIC) with A. baumannii AB5075 [1] and with A. baumannii AB19606 was no less than 200 µM each time.

As to `Nc1nc(-c2ccc3nc(-c4ccccc4Cl)[nH]c3c2)c[nH]1` [Compound 9], the MIC with A. baumannii AB5075 [1] and in the data set with A. baumannii AB19606 was no less than 200 µM throughout.

For the compound `Nc1nc(-c2ccc3nc(-c4cccc(Cl)c4Cl)[nH]c3c2)c[nH]1` [Compound 10], the minimum inhibitory concentration (MIC) in the data set on A. baumannii AB5075 [1] and in the data set on A. baumannii AB19606 was no less than 200 µM in each case.

As for `Nc1nc(-c2ccc3nc(-c4ccc(Cl)cc4)[nH]c3c2)c[nH]1` [Compound 7], the MIC with A. baumannii AB5075 [1] and in the data set with A. baumannii AB19606 was no less than 200 µM in each case.

On to `Nc1nc(-c2ccc3nc(-c4ccc(Cl)cc4Cl)[nH]c3c2)c[nH]1` [Compound 11], for which the MIC in the data set with A. baumannii AB5075 [1] and in the data set on A. baumannii AB19606 was no less than 200 µM in each case.

With `Cl.Nc1nc(-c2ccc3nc(-c4ccc(Cl)c(Cl)c4)[nH]c3c2)c[nH]1` [Compound 5], the MIC in the data set with A. baumannii AB5075 [1] and with A. baumannii AB19606 was no less than 200 µM in each case. For the same compound, the TI in the data set with HepG2 cells is on record as 9.7–9.9. Moreover, the IC50 (commonly the concentration that gives 50% inhibition) with HepG2 cells (setting [3]) was determined as 73.5 ± 1.1 µM. For the same compound, the “CLR MIC fold reduction” value in the data set with AB2828 turned out to be 8 fold; in the data set on AB3927 it was 16 fold; in the data set with AB4025, 16 fold; in the data set with AB4027 it was 16 fold; in the data set with AB4448, 16 fold; with AB4878, 16 fold. In addition, the “CLR MIC fold reduction” value amounted to 16 fold with AB5001; 512 fold in the data set on AB5256; 64 fold with AB5674; 16 fold in the data set with AB5711; 32 fold in the data set with AB8967; 4 fold in the data set on AB3560. In addition, the “CLR MIC fold reduction” value with AB3785 was 64 fold; in the data set on AB3806, 4 [4] fold; with AB4026, 32 fold; in the data set with AB4052, 16 fold; in the data set with AB4269 it was 32 fold; with AB4490, 4 fold. Also, the “CLR MIC fold reduction” value in the data set on AB4498 was 8 [8] fold; in the data set on AB4556 it was 4 [4] fold; in the data set on AB4795, 8 fold; in the data set on AB4857, 4 fold; in the data set on AB4957, 4 fold; in the data set on AB4991, 8 fold. Further, in the data set with AB5197, the “CLR MIC fold reduction” value is 8 [8] fold.

For `Nc1nc(-c2ccc3nc(-c4cc(Cl)c(Cl)c(Cl)c4)[nH]c3c2)c[nH]1` [Compound 6], the MIC with A. baumannii AB5075 [1] and in the data set with A. baumannii AB19606 was no less than 200 µM in each case.

On to `COc1cc(OC)cc(-c2nc3ccc(-c4c[nH]c(N)n4)cc3[nH]2)c1` [Compound 15], for which the MIC in the data set on A. baumannii AB5075 [1] and in the data set with A. baumannii AB19606 was no less than 200 µM throughout.

For colistin, the “COL MIC against AB5075” value with A. baumannii AB5075 [2] is 1 µg/mL.

As for `Cl.Nc1nc(-c2ccc3nc(-c4ccc(Cl)c(C(F)(F)F)c4)[nH]c3c2)c[nH]1` [Compound 25], the MIC with A. baumannii AB5075 [1] and in the data set on A. baumannii AB19606 was 50 µM throughout. The TI in the data set on HepG2 cells was 18.7–19.0. For the same compound, the IC50 in the data set on HepG2 cells (setting [3]) was determined as 141.6 ± 1.1 µM. Moreover, the “CLR MIC fold reduction” value is 16 fold in the data set on AB2828; 128 fold with AB3927; 16 fold in the data set on AB4025; 32 fold with AB4027; 32 fold in the data set on AB4448; 32 fold in the data set on AB4878. Also, the “CLR MIC fold reduction” value in the data set on AB5001 came out at 32 fold; in the data set with AB5256, 128 fold; in the data set with AB5674, 128 fold; in the data set on AB5711, 64 fold; with AB8967 it was 64 fold; with AB3560 it was 16 fold. Further, the “CLR MIC fold reduction” value in the data set on AB3785 is 32 fold; in the data set with AB3806 it was 32 fold; in the data set with AB4026, 32 fold; with AB4052, 4 fold; in the data set with AB4269, 2 fold; in the data set with AB4490, 64 fold. Further, the “CLR MIC fold reduction” value was 8 [8] fold in the data set with AB4498; 8 fold in the data set on AB4556; 16 fold in the data set with AB4795; 16 fold in the data set on AB4857; 2 fold with AB4957; 32 fold in the data set on AB4991. The “CLR MIC fold reduction” value in the data set with AB5197 was found to be 32 fold.

For `Nc1nc(-c2ccc3nc(-c4cc(Cl)cc(Cl)c4)[nH]c3c2)c[nH]1` [Compound 2], the MIC with A. baumannii AB5075 [1] and with A. baumannii AB19606 was greater than 200 µM each time. The IC50 in the data set with HepG2 cells (HepG2, read-out: IC50 against HepG2 cells) came out at 69.8 µM.

In the case of `Cc1ccc(-c2nc3ccc(-c4c[nH]c(N)n4)cc3[nH]2)cc1C` [Compound 17], the MIC in the data set on A. baumannii AB5075 [1] and in the data set on A. baumannii AB19606 was no less than 200 µM throughout.
